Screens deposited in PubChem BioAssay by The Scripps Research Institute Molecular Screening Center.
HTRA1 inh = HTRA1 serine protease inhibitors, primary screen, biochemical, fluorescence polarization, HTS | Q92743 | recombinant HTRA1, FP-rhodamine activity-based probe | inhibition, % at 5.96 µM | 0.5% of 340,000 active; in the data active = inhibition above about 36%;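 also: 0% = enzyme with DMSO and 100% = wells lacking enzyme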
Target sequence (Q92743 whole entry, looked up): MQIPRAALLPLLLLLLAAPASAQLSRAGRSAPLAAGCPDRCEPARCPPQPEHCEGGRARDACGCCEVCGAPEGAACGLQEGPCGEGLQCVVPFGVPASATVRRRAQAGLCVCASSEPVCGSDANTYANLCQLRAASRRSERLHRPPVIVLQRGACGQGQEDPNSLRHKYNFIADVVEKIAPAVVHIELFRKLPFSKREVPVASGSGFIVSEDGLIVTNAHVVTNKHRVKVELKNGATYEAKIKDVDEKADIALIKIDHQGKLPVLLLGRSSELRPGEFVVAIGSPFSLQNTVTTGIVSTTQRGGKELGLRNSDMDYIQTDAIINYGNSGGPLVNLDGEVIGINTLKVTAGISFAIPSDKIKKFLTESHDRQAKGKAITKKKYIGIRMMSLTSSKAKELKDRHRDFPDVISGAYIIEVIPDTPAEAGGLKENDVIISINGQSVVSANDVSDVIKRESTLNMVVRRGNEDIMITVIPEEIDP
PRMT1 inh = PRMT1 methyltransferase inhibitors, primary screen, biochemical, fluorescence polarization. Protein arginine N-methyltransferase 1 (Homo sapiens), Q99873. recombinant PRMT1, activity-based probe fluorescence polarization. inhibition, % at 2.79 µM. 1.3% of 370,000 active;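 active = inhibition above about 21% made by adding two undisclosed values, limit read from the data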
SIAE inh = human SIAE inhibitors, primary screen, biochemical, fluorescence polarization, FP-Rh probe, 1536-well HTS; Sialate O-acetylesterase (Homo sapiens), Q9HAT2; SIAE FP-Rh probe binding; inhibition, % at 9.66 µM; 0.69% of 370,000 active; AID 1053197, 2014;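 active = inhibition above a cutoff: mean of compounds within the control limits plus 3 SD of those, cut at about 17% in these data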;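 also: 0% = plate median of compound wells and 100% = probe without SIAE protein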
mABHD4 FP = ABHD4 inhibitors, primary screen, biochemical, fluorescence polarization, mouse | (Lyso)-N-acylphosphatidylethanolamine lipase (Mus musculus), Q8VD66 | purified mABHD4, FP-Rh probe fluorescence polarization | inhibition, % at 8.92 µM | 0.54% of 370,000 active;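 active = inhibition exceeding the mean over every tested compound plus 3 SD, cut at about 30% in these data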;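 also: 0% = plate median of compound wells and 100% = S159A mutant with DMSO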
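Assay system: mABHD4 protein; medium: HEPES pH 7.0, NaCl, Pluronic buffer; dosing: 8.92 µM, single dose; schedule: 45 min + 60 min at 25 °C; signal: FP readout, ex 525 nm / em 598 nm; read-out: normalized percent inhibition of probe labeling; repeats: single replicate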
TCR CD3 inh = inhibitors of human TCR-CD3 interaction, primary screen, biochemical, fluorescence, TAMRA-labeled TCR probe. AID 651800, 2012. T-cell receptor (TCR). inhibition, % at 9.4 µM. 0.37% of 360,000 active; in the data active = inhibition above about 19%;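 also: recombinant mutant TCR 2C K166C tagged with TAMRA read by polarization; 0% = receptor in buffer alone and 100% = receptor with positive control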
SIAE inh conf = human SIAE inhibitors, retest, confirmation, biochemical, fluorescence polarization, FP-Rh probe, triplicate | shares compounds with SIAE inh | AID 1117263, 2014 | 13% of 2,300 active | SIAE FP-Rh activity-based probe | inhibition, % at 9.66 µM;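 active = mean inhibition of the replicates above the hit cutoff set in the primary screen, cut at about 17% in these data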;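 also: 0% = SIAE with DMSO and probe and 100% = probe without SIAE; inhibitors lower polarization as more probe stays unbound to SIAE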
Starred values were filed as active, the others as inactive; · = no result shown. This is a sample that favours compounds with a hit; in the whole collection about 2.6% have one here.

SMILES	HTRA1 inh	PRMT1 inh	SIAE inh	mABHD4 FP	TCR CD3 inh	SIAE inh conf
COC(=O)Cc1c([C@H](C)[C@@H](OC)c2ccccc2Br)nnn1Cc1ccccc1	·	-0.4	2.9	-1.5	4.5	·
CN1CCC(=NNC(=O)CN(c2cccc([N+](=O)[O-])c2)S(=O)(=O)c2ccccc2)CC1	-4.6	-6.2	22.6*	-2.6	5.8	-1.4
CCOc1ccc(CCN2CN(C3CCCCC3)CNC2=S)cc1OCC	-0.7	-5.0	-4.4	-4.6	1.2	·
CN(C)c1cccc2c(S(=O)(=O)NC(=O)[C@H]3O[C@@H](n4ccc(=O)[nH]c4=O)[C@H](O)[C@@H]3O)cccc12	·	0.5	36.0*	-5.1	8.8	45.5*
CN(C)c1ccc(CN(CC2CCCO2)C(=O)c2cc3ccccc3o2)cc1 (stereo unspecified)	-2.3	0.0	20.5*	1.8	4.7	-1.4
Cc1c(CN2CCCC(C)C2)c(O)n(CCO)c(=O)c1C#N (stereo unspecified)	2.4	8.0	-5.5	-0.9	-5.9	·
Cc1ccc(S(=O)(=O)NCCCN(C)C)cc1	1.4	-0.8	19.1*	-1.6	3.2	0.1
COc1ccc(NC(=O)Nc2cccs2)cc1OC	4.3	2.0	18.3*	7.2	0.3	8.2
O=C(O)c1ccccc1C(=O)NCc1ccccc1	5.7	-3.5	2.4	1.3	2.3	·
CCN(CC)c1ncnc2c1ncn2[C@H]1CN(Cc2ccc(F)cc2)C[C@@H](CO)O1	·	2.4	5.8	-1.5	0.4	·
Cn1c(=NC(=O)c2ccc(S(=O)(=O)N3CCCc4ccccc43)cc2)sc2cc(S(C)(=O)=O)ccc21	-0.2	-1.8	-13.6	2.2	-2.6	·
O=C(Nc1ccc(Oc2cccc(C(F)(F)F)c2)nc1)c1ccco1	-10.4	-1.0	6.4	-3.0	3.2	·
C=C1CCN([C@@H](Cc2ccccc2)C(=O)NCc2ccc(Cl)cc2)S(=O)(=O)c2ccccc21	-38.1	0.9	-1.0	-21.8	8.8	·
COc1ccc(C(=O)NNC(=S)NC(=O)c2ccco2)cc1	9.9	-0.6	0.3	9.4	11.6	·
COc1cccc(C=Nc2ccc(N3CCOCC3)cc2)c1O	17.4	0.5	9.0	19.6	4.3	·
Cc1ccc(NC(=S)NC2CC3CCCC(C2)N3Cc2ccco2)cc1 (stereo unspecified)	-1.6	-0.9	26.4*	1.5	-4.0	3.2
O=C1N=c2ccccc2=C1c1sc(=O)[nH]c1O	·	4.0	-0.1	9.2	-3.5	·
O=C(CC[C@H]1O[C@@H](n2cnc3c(NC(=O)c4ccccc4)ncnc32)[C@H](O)[C@@H]1O)NCCCN1CCOCC1	·	-2.0	18.7*	1.4	0.1	13.0
O=[N+]([O-])c1cc(C(F)(F)F)ccc1NCCc1c[nH]c2ccc(O)cc12	11.8	5.9	17.3*	-8.3	-1.4	2.5
COc1ccc(/C(C)=N/OCC(=O)N=Nc2c(O)[nH]c3ccccc23)cc1	-1.8	-1.1	20.9*	-3.2	1.4	0.2
OCCCNc1ncnc2c1ncn2[C@H]1CN(Cc2ccco2)C[C@@H](CO)O1	·	4.9	4.1	4.4	0.1	·
CN(CC(=O)Nc1cccc(F)c1)C(=O)c1ccc(C2SCCS2)cc1	-12.2	2.4	20.3*	1.9	11.4	47.7*
CCOC(=O)c1c(C)sc2c1N(C(=O)CN(CC)CC)c1ccccc1S2	-2.0	-0.5	17.4*	0.1	-9.8	0.7
CCN(CC)c1ccc(/C=N/NC(=O)c2c[nH]c3ccccc23)cc1	7.8	2.0	24.2*	7.7	2.2	17.0
COc1ccc(NC(=O)N(C)C[C@H]2OCCCC[C@H](C)Oc3ccc(NC(=O)Nc4ccc5c(c4)OCO5)cc3C(=O)N([C@@H](C)CO)C[C@@H]2C)cc1	9.1	0.1	23.4*	11.2	1.1	5.6
SMILES	HTRA1 inh	PRMT1 inh	SIAE inh	mABHD4 FP	TCR CD3 inh	SIAE inh conf
O=C(O)c1cccc([N+](=O)[O-])c1C(=O)Nc1ccc2ccccc2c1	1.9	4.4	21.4*	1.9	-0.8	6.9
COc1ccc(N2CCN(C(=O)CN(c3ccccc3)S(C)(=O)=O)CC2)cc1	4.7	2.1	19.9*	2.9	-5.2	3.5
CCOC(=O)CN1CC23C=CC(O2)C(C(=O)Nc2cc(OC)ccc2OC)C3C1=O (stereo unspecified)	10.5	0.0	17.5*	2.7	-8.6	-7.1
CCCCOc1ccc(-c2nc(SCC(N)=O)n[nH]2)cc1	6.8	-2.3	-0.7	-7.2	11.0	·
CC1(C)Cc2c(c(N3CCOCC3)nc3sc(C(=O)N4CCCCC4)c(N)c23)CO1	3.0	16.7	-5.6	9.7	7.4	·
Cc1cc(=O)oc2cc(OC(C)C(=O)NCC3CCC(C(=O)O)CC3)ccc12 (stereo unspecified)	3.3	-3.2	0.0	-1.6	9.1	·
O=C(Nc1cc(Cl)ccc1N1CCOCC1)c1ccc(Br)o1	-0.9	0.1	24.3*	-3.2	-1.7	0.8
Cc1nc(C)c(-c2csc(Nc3cccc(O)c3)n2)s1	-1.5	3.8	1.5	12.4	-4.5	·
CCc1ccccc1NC(=O)c1onc(C)c1Cl	3.2	-5.4	32.1*	-1.2	3.1	-2.3
CC(C)CCNC(=O)c1cc(-c2ccco2)nc2ccccc12	-1.6	3.8	-2.2	0.3	5.8	·
COc1ccc(N(C(=O)Cn2nnc(-c3ccc(F)cc3)n2)C(C)C(=O)NC2CCCC2)cc1OC (stereo unspecified)	-5.8	2.9	0.2	5.9	-6.0	·
COc1cc([N+](=O)[O-])c(OC)cc1Nc1ccccc1C(=O)O	·	1.4	-2.9	7.7	1.5	·
CCN1C(=NCC(C)C)N[C@@H](c2cccc(F)c2)C(C(=O)OC)=C1C	-1.4	-2.5	0.9	3.6	3.9	·
CC1(C)CC(=O)C2=C(C1)Nc1cc(Cl)ccc1S2	6.2	3.0	5.3	9.9	-0.5	·
O=C(Nc1ccc2ccccc2c1)c1cccc([N+](=O)[O-])c1	-17.3	-4.5	28.9*	-8.1	12.1	-28.7
COc1ccc(C(=O)NCC(=O)OCc2nc(N)nc(Nc3ccccc3C)n2)cc1	-1.9	-0.1	0.2	1.5	2.8	·
